Screening results from PubChem BioAssay.
HePTP inhibitor = inhibitors of human HePTP phosphatase, primary screen, biochemical, absorbance, leukemia target; recombinant HePTP phosphatase activity, OD absorbance; inhibition, % at 20 µM; actives 0.64% (n = 110,000); in the data active = inhibition above about 50%;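 also: plate controls were vehicle for no effect and reference inhibitor for full effect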
PostGolgi ctrl = growth inhibition of yeast control strain, primary screen, counter-screen for post-Golgi transport modulator project | actives 5% (n = 98,000) | AID 738, 2007 | efflux-deficient yeast background strain, growth absorbance A615, 16 h | inhibition, % at 10 µM
PostGolgi yeast = phenotypic screen on post-Golgi transport, primary screen; post-Golgi transport phenotypic cell assay; inhibition, % at 10 µM; actives 0.9% (n = 98,000);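 also: yeast cells grown in 1536-well plates; yeast grown about 18 h at 30C before absorbance read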
Ecoli tolC = growth inhibitors of E. coli tolC mutant, primary screen, strain BW25113 ΔtolC::kan, 384-well; OD615; growth inhibition, % at 10 µM (by protocol); actives 2.2% (n = 65,000); AID 573, 2007;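 active = growth inhibition at or above a cutoff equal to the mean over every tested compound plus 3 SD, cut at about 60% in these data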;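 also: growth measured after 20 h incubation at 37 °C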
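signal = optical density read at 615 nm | test system = E. coli ΔtolC::kan strain BW25113 | timing = 20 h compound exposure of bacteria at 37 °C | buffer or medium = LB medium plus 50 µg/mL kanamycin | compound dosing = 10 µM final, single dose | evaluation = % inhibition of E. coli growth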
PLAP act = PLAP enzyme activators, biochemical, luminescence, HTS | Alkaline phosphatase, placental type (Homo sapiens), P05187 | purified PLAP enzyme, luminescent substrate read-out; stronger effect = higher value | activation fold at 20 µM | actives 1.2% (n = 96,000); in the data active = activation fold above about 2
Target sequence (P05187 whole entry, looked up): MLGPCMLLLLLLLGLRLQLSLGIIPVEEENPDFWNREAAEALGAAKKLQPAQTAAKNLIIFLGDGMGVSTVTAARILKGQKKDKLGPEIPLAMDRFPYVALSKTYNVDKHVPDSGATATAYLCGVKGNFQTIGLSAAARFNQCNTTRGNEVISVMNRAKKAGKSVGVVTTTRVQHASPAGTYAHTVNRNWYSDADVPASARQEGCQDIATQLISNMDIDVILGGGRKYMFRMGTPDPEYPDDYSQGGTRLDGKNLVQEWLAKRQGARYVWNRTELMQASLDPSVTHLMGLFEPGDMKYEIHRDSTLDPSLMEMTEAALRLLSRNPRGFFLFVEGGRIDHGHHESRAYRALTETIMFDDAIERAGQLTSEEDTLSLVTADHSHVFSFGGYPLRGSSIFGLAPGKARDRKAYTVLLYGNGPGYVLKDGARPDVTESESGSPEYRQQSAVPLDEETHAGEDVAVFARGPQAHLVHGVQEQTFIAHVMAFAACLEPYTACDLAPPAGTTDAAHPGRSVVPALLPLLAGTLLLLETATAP
E coli WT exp = growth inhibitors of wild-type E. coli, primary screen, strain BW25113, expanded library, OD600; OD600 absorbance; growth inhibition, % at 100 µM; actives 0.15% (n = 98,000);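 active = growth inhibition above about 50% at one test dose, limit read from the data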;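 also: growth measured after 20 h incubation at 37 °C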
Numbers without * were called inactive; . = not tested or not shown; ! = not confirmed by another sample. Sampled rows, rich in hits. Any-hit rate of the full collection: about 5.4%. Rule as the data show it, unless noted: active = inhibition above about 30%; inactive = the rest.

SMILES	HePTP inhibitor	PostGolgi ctrl	PostGolgi yeast	Ecoli tolC	PLAP act	E coli WT exp
CCCCOC(=O)CSC1=C(C#N)C(c2ccc3c(c2)OCO3)CC(=O)N1 (stereo not given)	1.0	46.9*	.	9.3	1	-8.0
CC1CCc2nc(NC(=O)c3cc(C(C)(C)C)nn3C)sc2C1 (stereo not given)	4.1	.	.	67.0*	.	.
COC(/C=C/Nc1ccc(OC)cc1)=C(C#N)C#N	.	30.8*	0.2	.	1.1	1.0
CC/C(=C\C(=O)c1ccncc1)Nc1ccc(Br)cc1	.	37.5*	34.4*	.	1.1	8.0
Cc1ccc2nc(SCC(=O)c3cc(C)n(C)c3C)[nH]c2c1	.	32.9*	1.4	.	1.1	-6.0
Cc1ccsc1/C=C1\SC(=S)N(c2c(C)n(C)n(-c3ccccc3)c2=O)C1=O	-12.5	.	.	.	.	.
CCOc1ccccc1N(CC(=O)Nc1ccc2c(c1)OCCO2)S(C)(=O)=O	8.0	33.9*	3.1	-0.9	1.5	4.0
Cc1ccc(C)c(NC(=S)NNC(=O)c2ccco2)c1	.	19.2	1.0	.	2.5*	-6.0
COc1cc(Cl)cc(/C=C2\C(=O)NC(=O)N(c3ccc(Br)c(C)c3)C2=O)c1O	1.8	.	.	.	.	.
Cc1ccc2c(CC(=O)OCc3nc(N)nc(Nc4ccccc4C)n3)coc2c1	1.7	36.3*	5.8	72.1*	0.9	3.0
Cc1cccc2cc3c(N)c(C(=O)Nc4ccc(N5CCOCC5)cc4)sc3nc12	.	41.0*	-0.7	.	1	-9.0
Clc1ccc(Cl)c(-c2nn3c(COc4ccccc4)nnc3s2)c1	9.6	-2.2	-1.7	96.2*	0.9	-1.0
CCc1cccc(NC(=O)Cn2cccc2)c1	0.9	9.8	-3.2	-2.7	1	-11.0
CC(C)SC1=NC(C)(C)C=C(/C=C/c2ccc(Cl)cc2Cl)N1	.	26.9	3.4	.	1.5	2.0
Cc1ccc(C(=O)N/C(=C/c2cccnc2)C(=O)NN)cc1	14.4	.	.	.	.	.
CC1=CC(=O)N(c2ccc([N+](=O)[O-])cc2)C1=O	-4.9	.	.	.	.	.
CCOC(=O)N1CCN(C(=O)CSCc2ccc(Cl)cc2)CC1	.	35.9*	1.9	.	.	-1.0
Cc1ccc(/C(O)=C2\C(=O)C(=O)N(c3cc(C)on3)C2c2cccc(Br)c2)cc1 (stereo not given)	-2.7	-1.2	2.4	64.6*	1.2	-7.0
Cc1c(N2C(=O)/C(=C\c3cccc4ccccc34)SC2=S)c(=O)n(-c2ccccc2)n1C	.	53.6*	-1.5	.	1.7	-8.0
Cc1ccc(C)c(N2CCN(C(=O)CCCOc3cc(=O)n(C)c4ccccc34)CC2)c1	4.5	17.2	-5.2	24.3	1.4	-29.0
Cn1c(CNc2ccc(Cl)cc2)nnc1SCc1ccccc1	2.2	95.9*	105.3*	19.2	0.7	11.0
CS(=O)(=O)N1CCN(c2ccc([N+](=O)[O-])c(N3CCCC3)c2)CC1	9.6	.	.	.	.	.
CCCn1nnc(NC(=O)COc2ccc(Cl)cc2)n1	-5.6	6.5	8.6	-4.3	1	23.0
O=C(CC1S/C(=N\N=C\c2ccccc2)NC1=O)Nc1ccc(C(=O)O)cc1 (stereo not given)	103.7*	.	.	.	.	.
COC(=O)Nc1ccc(OC)c(OC)c1	-4.0	23.8	-8.1	-9.4	1.2	2.0
SMILES	HePTP inhibitor	PostGolgi ctrl	PostGolgi yeast	Ecoli tolC	PLAP act	E coli WT exp
O=C1CC(c2ccccc2F)c2cc3c(cc2N1)CCC3 (stereo not given)	.	29.5	4.4	.	0.9	-7.0
Cc1ccc2nc(NC(=O)CCn3c(=O)sc4ccccc43)sc2c1	.	70.3*	5.4	.	1	1.0
COCCN(Cc1cc2cccc(C)c2n2nnnc12)C(=O)C(F)(F)F	6.3	6.5	4.9	0.3	1	-2.0
O=C(O)c1cccc(-c2ccc(/C=N/Nc3ccc([N+](=O)[O-])cn3)o2)c1	101.8*	.	.	.	.	.
CCOC(=O)C1CCN(CC(O)COc2ccc(C(C)=O)cc2)CC1 (stereo not given)	0.1	-1.1	0.2	-5.5	1.5	8.0
CCC(=O)Nc1ccc(NC(=O)/C=C/c2ccco2)cc1	-3.1	.	.	.	.	.
NS(=O)(=O)c1ccc(CCNC2CC(=O)N(Cc3ccccc3)C2=O)cc1 (stereo not given)	2.3	32.3*	-2.8	-12.8	1	-4.0
CCCCNC(=O)CS(=O)Cc1nc(-c2ccc(C)cc2)oc1C (stereo not given)	4.1	-4.1	2.5	-5.6	1.1	-4.0
CCOc1ccc(-c2[nH]ncc2Oc2cccc(OC)c2)c(O)c1	-12.0	75.1*	85.7*	98.6*	2.6*	15.0
CCOC(=O)c1c(NC(=O)c2ccc([N+](=O)[O-])cc2)sc(C(=O)N2CCCCCC2)c1C	4.2	.	.	.	.	.
O=C1CC(c2cccc(Cl)c2)c2cc3c(cc2N1)CCC3 (stereo not given)	.	88.9*	0.8	.	0.9	2.0
O=C(Oc1ccc(Cl)c2cccnc12)c1ccco1	.	12.3	-5.3	.	1.6	100.0*
O=C(O)c1ccccc1OCCOc1ccccc1C(=O)O	3.8	43.8*	-8.2	-12.8	0.8	8.0
Cc1ccc(-n2c(C)cc3c2CC(C)(C)CC3=O)cc1C	.	31.2*	16.1	.	1.1	-4.0
COc1ccc(Cn2nnnc2C(CC(C)C)N2CCN(c3ccccc3)CC2)cc1 (stereo not given)	9.7	63.2*	14.4	25.5	1.2	-15.0
Cc1cccc(NC(=O)c2cc(NC(=O)C3CC=CCC3C(=O)O)ccc2N2CCOCC2)c1 (stereo not given)	6.8	14.3	1.1	8.8	1.5	4.0
Cn1c(C(=O)N2CCCC2)cc2c(=O)n(C)c3ccccc3c21	1.0	-4.0	6.6	10.5	0.9	4.0
CC(C)(C)/C(O)=C(/C#N)c1nc2ccccc2[nH]1	7.8	10.5	8.3	4.0	1.4	5.0
CC1=C/C(=N\N=C2\NC(=O)C(CC(=O)Nc3ccc(Cl)cc3)S2)CC(C)(C)C1 (stereo not given)	-4.8	.	.	.	.	.
O=c1oc2c3c4c(cc2c(C(F)(F)F)c1CCN1CCOCC1)CCCN4CCC3	3.7	20.2	4.9	15.9	1.3	-2.0
CC(C)CC(/C(O)=C(\C#N)c1nc2ccccc2[nH]1)N1C(=O)c2ccccc2C1=O (stereo not given)	2.1	-2.8	-1.4	24.3	2.1*	4.0
CCOC(=O)CSc1nnc(CNc2ccccc2Cl)n1-c1ccccc1	2.2	11.3	6.3	18.7	1.2	2.0
Brc1ccc(-c2nc(-c3ccccc3)nc(-c3ccccc3)n2)cc1	-6.4	.	.	.	.	.
NC1=NC(c2ccc(F)cc2)n2c(nc3ccccc32)N1 (stereo not given)	5.5	4.8	-0.5	-3.2	1.9	4.0
Cc1cccc2cc(CN(C(=O)c3cnccn3)C3CCCCC3)c(Cl)nc12	.	33.0*	-4.4	.	1.5	-6.0
COC(=O)C1=C(C)N(C)C(C)=C(C(=O)OC)C1c1ccc(-c2ccccc2)cc1	-1.9	.	.	.	.	.
